Series [1] in a line: Binding affinity to low-affinity site of human alpha-1-acid glycoprotein at 20 degC by surface plasmon resonance assay. The series is classed as ADME. The method in brief:
(§1)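 Cross-serial dilutions, top 250 μM. Reference-subtracted, solvent-corrected, double-referenced responses at the end of association plotted against concentration and fitted to single- or two-site equilibrium models.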

The nature of series [2]: Binding affinity to human alpha-1-acid glycoprotein at 25 degC. The series is classed as ADME.
The nature of series [3]: Binding affinity to high-affinity site of human alpha-1-acid glycoprotein at 20 degC by surface plasmon resonance assay. In kind it is ADME. The method in brief: as §1
Series [4] concerns the target T1, Albumin (Homo sapiens, UniProt P02768). Kind of series: Binding affinity to human serum albumin at 500 uM at 20 degC by surface plasmon resonance assay. In kind it is ADME. As to conditions: isolated protein. A general note: SPR reads the build-up and loss of mass on a sensor chip optically.
The nature of series [5]: Binding affinity to low-affinity binding site of rat alpha-1-acid glycoprotein at 20 degC by surface plasmon resonance assay. The series is classed as ADME. In outline: as §1
A short description of series [6]: Binding affinity to human alpha-1-acid glycoprotein at 20 degC by isothermal titration calorimetry analysis. In kind it is ADME. In outline:
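ITC at 20 °C. Human (300 μM) or rat (100 μM) AAG dialysed overnight at 4 °C into 50 mM HEPES pH 7.2, 150 mM NaCl, 0.005% Tween-20, 5% DMSO. Heats corrected with buffer controls and fitted to a one-site model.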
(In general: In ITC the heat of successive injections is recorded.)

In series [7] the target is T2, Albumin (Rattus norvegicus, UniProt P02770). Kind of series: Binding affinity to rat serum albumin at 500 uM at 37 degC by surface plasmon resonance assay. The series is classed as ADME. The following applies: isolated protein.
Series [8] can be described thus: Binding affinity to high-affinity binding site of rat alpha-1-acid glycoprotein at 20 degC by surface plasmon resonance assay. In kind it is ADME. In outline:
as §1

Series [9] addresses T1, Albumin. Kind of series: Binding affinity to human serum albumin at 500 uM at 37 degC by surface plasmon resonance assay. As to conditions: isolated protein. In kind it is ADME.
Series [10] concerns the target T2, Albumin. Kind of series: Binding affinity to rat serum albumin at 500 uM at 20 degC by surface plasmon resonance assay. In kind it is ADME. As to conditions: isolated protein.
Series [11] is described as follows: Binding affinity to human alpha-1-acid glycoprotein at 500 uM at 37 degC by surface plasmon resonance assay. The series is classed as ADME. The method in brief: (§2)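 Compounds were diluted from 10 mM DMSO stocks into 50 mM Hepes pH 7.2, 150 mM NaCl, 0.005% Tween-20, 5% DMSO, in cross-serial dilutions. Responses at the end of association were double-referenced, solvent-corrected and fit to single- or two-site equilibrium models for KD.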

A short description of series [12]: Binding affinity to rat alpha-1-acid glycoprotein at 500 uM at 37 degC by surface plasmon resonance assay. In kind it is ADME. The method in brief: as §2
A short description of series [13]: Binding affinity to human alpha-1-acid glycoprotein at 500 uM at 20 degC by surface plasmon resonance assay. In kind it is ADME. In outline: as §2
A short description of series [14]: Binding affinity to rat alpha-1-acid glycoprotein at 500 uM at 20 degC by surface plasmon resonance assay. The series is classed as ADME. The method in brief:
as §2

Series [15] is described as follows: Binding affinity to human alpha-1-acid glycoprotein at 37 degC by surface plasmon resonance assay. The series is classed as ADME. The method in brief:
as §1

For series [16], the target named is T2, Albumin. The series can be described thus: Binding affinity to high-affinity binding site of rat serum albumin at 20 degC by surface plasmon resonance assay.
Series [17] in a line: Binding affinity to 100 uM of human alpha-1-acid glycoprotein in at 25 uM after 6 hrs by equilibrium dialysis method. In kind it is ADME. As to conditions: isolated protein. In outline:
(§3)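 [14C]-labelled plus unlabelled drug added to human AAG at 0.5, 1 or 5 mg/mL to give 5, 25 or 75 μM drug. Dialysed against 0.133 M isotonic phosphate buffer, 6 h, 37 °C, 5% CO2. Scintillation counting of both sides gives % free (buffer/protein side ×100) and % bound. High-affinity KD from a two-site fit of bound vs free, Bmax1 fixed at the AAG concentration.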

Series [18] has as its target T2, Albumin. The series can be described thus: Binding affinity to low-affinity binding site of rat serum albumin at 20 degC by surface plasmon resonance assay.
Series [19] is described as follows: Binding affinity to 10 uM of human alpha-1-acid glycoprotein in at 5 uM after 6 hrs by equilibrium dialysis method. The series is classed as ADME. As to conditions: isolated protein. In outline:
as §3

A short description of series [20]: Binding affinity to 10 uM of human alpha-1-acid glycoprotein in at 25 uM after 6 hrs by equilibrium dialysis method. The series is classed as ADME. The following applies: isolated protein. In outline:
as §3

Series [21] can be described thus: Binding affinity to […] uM of human alpha-1-acid glycoprotein in at 75 uM after 6 hrs by equilibrium dialysis method. The series is classed as ADME. As to conditions: isolated protein. (In equilibrium dialysis free small molecules cross a membrane that holds back macromolecules.)
The nature of series [22]: Binding affinity human alpha-1-acid glycoprotein in after 6 hrs by equilibrium dialysis method. In kind it is ADME. In outline:
as §3

Series [23] in a line: Binding affinity to 10 uM of human alpha-1-acid glycoprotein in at 75 uM after 6 hrs by equilibrium dialysis method. The series is classed as ADME. The following applies: isolated protein. In outline: as §3
A short description of series [24]: Binding affinity to 100 uM of human alpha-1-acid glycoprotein in at 75 uM after 6 hrs by equilibrium dialysis method. As to conditions: isolated protein. In kind it is ADME. The method in brief:
as §3

Series [25] can be described thus: Binding affinity to […] uM of human alpha-1-acid glycoprotein in at 25 uM after 6 hrs by equilibrium dialysis method. The series is classed as ADME. As to conditions: isolated protein.
Series [26] can be described thus: Binding affinity to rat alpha-1-acid glycoprotein at 250 uM at 37 degC by surface plasmon resonance assay. The series is classed as ADME. In outline: as §1
Series [27] concerns the target Sonic hedgehog protein (Homo sapiens) (UniProt Q15465). Kind of series: Inhibition of human SHH pathway in mouse S12 cells assessed as GLI-mediated transcriptional activity at 3 uM after 48 hrs by luciferase reporter gene assay in presence of 5 mg/mL human alpha-1-acid glycoprotein. In kind it is cell-based. The method in brief: (§4)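 Mouse C3H10T1/2-derived S12 cells carrying a stably integrated GLI-luciferase reporter. Grown in high-glucose DMEM with 10% FBS, replated, then switched to 0.5% FBS to induce cilia. Shh, human AAG (0, 0.5, 1 or 5 mg/mL) and compound added. Luciferase (Dual-Glo) read after 48 h. Mean of four experiments ±SD.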

Series [28] addresses T2, Albumin. Kind of series: Binding affinity to rat serum albumin at 37 degC by surface plasmon resonance assay.
Series [29] can be described thus: Binding affinity to 100 uM of human alpha-1-acid glycoprotein in at 5 uM after 6 hrs by equilibrium dialysis method. In kind it is ADME. As to conditions: isolated protein. In outline:
as §3

Series [30] in a line: Binding affinity to […] uM of human alpha-1-acid glycoprotein in at 5 uM after 6 hrs by equilibrium dialysis method. The following applies: isolated protein. In kind it is ADME.
For series [31], the target named is Sonic hedgehog protein (Homo sapiens) (UniProt Q15465). The series can be described thus: Inhibition of human SHH pathway in mouse S12 cells assessed as GLI-mediated transcriptional activity after 48 hrs by luciferase reporter gene assay in presence of 1 mg/mL human alpha-1-acid glycoprotein. In kind it is cell-based. The method in brief:
as §4

The structures appear in SMILES notation. pKd: −log10 of the molar value. Activity calls are given as the source filed them. The rule behind the calls is not given here.

T2 sequence (P02770 whole entry): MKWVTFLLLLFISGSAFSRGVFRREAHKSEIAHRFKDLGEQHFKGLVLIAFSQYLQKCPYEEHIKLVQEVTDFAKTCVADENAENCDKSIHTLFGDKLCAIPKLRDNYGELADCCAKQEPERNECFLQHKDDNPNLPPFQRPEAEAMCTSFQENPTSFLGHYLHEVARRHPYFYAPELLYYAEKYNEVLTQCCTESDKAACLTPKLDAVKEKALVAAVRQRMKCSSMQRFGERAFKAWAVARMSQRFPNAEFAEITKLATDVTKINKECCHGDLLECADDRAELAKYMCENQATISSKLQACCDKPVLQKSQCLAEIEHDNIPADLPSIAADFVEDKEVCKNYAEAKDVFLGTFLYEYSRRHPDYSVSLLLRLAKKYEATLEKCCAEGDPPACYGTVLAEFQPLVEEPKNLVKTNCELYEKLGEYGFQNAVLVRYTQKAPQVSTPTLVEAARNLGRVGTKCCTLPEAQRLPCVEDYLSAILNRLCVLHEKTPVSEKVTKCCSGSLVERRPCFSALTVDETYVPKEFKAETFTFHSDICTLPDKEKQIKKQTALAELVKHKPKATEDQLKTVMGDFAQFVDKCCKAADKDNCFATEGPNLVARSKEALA
Sequence of Sonic hedgehog protein (Homo sapiens) (Q15465 24-197 limits assumed): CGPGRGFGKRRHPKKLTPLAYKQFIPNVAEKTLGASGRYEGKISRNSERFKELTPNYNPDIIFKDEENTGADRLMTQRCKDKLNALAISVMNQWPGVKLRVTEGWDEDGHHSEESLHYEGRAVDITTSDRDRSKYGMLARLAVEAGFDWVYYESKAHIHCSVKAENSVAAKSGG
T1 sequence (P02768 whole entry): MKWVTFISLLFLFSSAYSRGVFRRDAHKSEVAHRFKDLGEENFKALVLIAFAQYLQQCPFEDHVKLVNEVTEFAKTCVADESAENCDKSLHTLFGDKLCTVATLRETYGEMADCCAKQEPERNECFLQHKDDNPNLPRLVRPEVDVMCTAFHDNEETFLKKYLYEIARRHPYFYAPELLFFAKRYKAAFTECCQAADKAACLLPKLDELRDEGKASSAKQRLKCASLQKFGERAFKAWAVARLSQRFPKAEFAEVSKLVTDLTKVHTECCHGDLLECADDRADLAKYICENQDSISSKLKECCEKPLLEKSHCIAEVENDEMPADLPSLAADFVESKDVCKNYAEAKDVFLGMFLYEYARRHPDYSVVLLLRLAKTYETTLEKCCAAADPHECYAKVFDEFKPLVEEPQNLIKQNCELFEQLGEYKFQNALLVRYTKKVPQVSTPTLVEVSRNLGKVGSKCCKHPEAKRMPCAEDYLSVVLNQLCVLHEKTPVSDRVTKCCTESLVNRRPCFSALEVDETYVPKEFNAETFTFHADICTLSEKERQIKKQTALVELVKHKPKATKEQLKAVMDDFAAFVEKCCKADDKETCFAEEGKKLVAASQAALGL

What is called pKd is −log10 of the Kd, conventionally taken in molar units. For `C=CC1=C(C)/C(=C/C2=NC(=C\c3[nH]c(/C=C4\NC(=O)C(C)=C4C=C)c(C)c3CCC(=O)O)/C(CCC(=O)O)=C2C)NC1=O` [BILIVERDIN], the pKd was 3.66 in [1]; 5.08 in series [2]; 4.82 in series [3]; 2.77 in series [5]; 5.15 in [6]; 4.15 in [8]. Moreover, the Activity entry on Albumin [4], on Albumin [7], at Albumin [9] and on Albumin [10] was “Not Active” in each case.

In the case of `CC(=O)CC(c1ccccc1)c1c(O)c2ccccc2oc1=O` (centres undefined) [WARFARIN], the Activity entry in [11], in series [12], in series [13] and in series [14] was “Not Active” throughout.

Consider `CS(=O)(=O)c1ccc(C(=O)Nc2ccc(Cl)c(-c3ccccn3)c2)c(Cl)c1` [VISMODEGIB], for which the negative logarithm of the Kd (pKd) in [1] is 3.86; in series [15], 4.89; on Albumin [16], 3.77; on Albumin [18], 5.24; in series [3], 5.43; in series [22], 5.82. The pKd in series [6] is 5.96; on Albumin [28], 3.85. Besides, the Activity in series [17] is 98.7%; in series [19], 96.5%; in [20], 70.4%; in series [21] it was 60%; in [23], 41.1%; in series [24], 98.3%. Moreover, the Activity in series [25] is recorded as 88.9%; in series [26], “Not Active”; in series [29], 98.8%; in series [30], 98.3%. The inhibition entry in series [27] is “inactive”. Moreover, in series [31], the inhibition result was “Active”.

The values above are taken from ChEMBL document CHEMBL1772967 (J Med Chem, 2011).
